Measurements: ChEMBL document CHEMBL1255521, “Identification and optimization of substituted 5-aminopyrazoles as potent and selective adenosine A1 receptor antagonists” (Bioorg Med Chem Lett, 2010)
Active and inactive are the calls of the source. The calls are words filed in the database; no cut-off is given here.

Key:
[1] = target: T1, Adenosine receptor A1 (Homo sapiens, UniProt P30542); experiment: Antagonist activity at adenosine A1 receptor by cAMP assay; format: functional
T1 sequence (P30542 whole entry): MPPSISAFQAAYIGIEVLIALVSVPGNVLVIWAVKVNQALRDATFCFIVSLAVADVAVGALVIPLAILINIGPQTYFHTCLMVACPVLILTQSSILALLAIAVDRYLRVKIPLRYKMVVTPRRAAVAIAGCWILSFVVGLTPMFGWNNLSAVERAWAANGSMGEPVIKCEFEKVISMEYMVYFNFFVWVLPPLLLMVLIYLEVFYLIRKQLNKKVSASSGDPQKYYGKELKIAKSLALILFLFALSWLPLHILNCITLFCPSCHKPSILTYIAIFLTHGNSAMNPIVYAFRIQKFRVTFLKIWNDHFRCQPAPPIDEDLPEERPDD
Summary of the method: (§1)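 cAMP functional assay run in antagonist mode at each receptor subtype, with IC50 values reported as means of three experiments.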

[2] = Blood clearance in Wistar rat at 1 mg/kg, iv and 3 mg/kg, po; format: ADME, organism-based; details: whole blood
Summary of the method: (§2)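 Pharmacokinetics in Wistar rats, with intravenous dosing at 1 mg/kg in a vehicle of 1% DMSO and 99% plasma.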

[3] = Half life in Wistar rat at 1 mg/kg, iv and 3 mg/kg, po; format: ADME, organism-based; details: in vivo; summary of the method: as §2
[4] = Oral bioavailability in Wistar rat at 3 mg/kg; format: ADME, organism-based; details: in vivo
[5] = target: Adenosine receptor A2a (Homo sapiens, UniProt P29274); experiment: Antagonist activity at adenosine A2A receptor by cAMP assay; format: functional; summary of the method: as §1
[6] = target: T2, Adenosine receptor A2b (Homo sapiens, UniProt P29275); experiment: Antagonist activity at adenosine A2B receptor by cAMP assay; format: functional; summary of the method: as §1
T2 sequence (P29275 whole entry): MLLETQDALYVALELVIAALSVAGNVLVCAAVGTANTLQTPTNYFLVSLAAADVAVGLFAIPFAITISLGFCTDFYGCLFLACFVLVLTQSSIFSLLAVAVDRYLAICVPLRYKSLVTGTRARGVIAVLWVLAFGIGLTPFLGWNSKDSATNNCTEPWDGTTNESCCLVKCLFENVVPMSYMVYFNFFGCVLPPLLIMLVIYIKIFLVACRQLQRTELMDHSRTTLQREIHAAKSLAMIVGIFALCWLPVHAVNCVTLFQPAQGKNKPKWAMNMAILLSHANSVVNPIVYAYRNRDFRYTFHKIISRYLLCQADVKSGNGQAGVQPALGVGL

[7] = target: T3, Adenosine receptor A3 (Homo sapiens, UniProt P0DMS8); experiment: Antagonist activity at adenosine A3 receptor by cAMP assay; format: functional; summary of the method: as §1
T3 sequence (P0DMS8 whole entry): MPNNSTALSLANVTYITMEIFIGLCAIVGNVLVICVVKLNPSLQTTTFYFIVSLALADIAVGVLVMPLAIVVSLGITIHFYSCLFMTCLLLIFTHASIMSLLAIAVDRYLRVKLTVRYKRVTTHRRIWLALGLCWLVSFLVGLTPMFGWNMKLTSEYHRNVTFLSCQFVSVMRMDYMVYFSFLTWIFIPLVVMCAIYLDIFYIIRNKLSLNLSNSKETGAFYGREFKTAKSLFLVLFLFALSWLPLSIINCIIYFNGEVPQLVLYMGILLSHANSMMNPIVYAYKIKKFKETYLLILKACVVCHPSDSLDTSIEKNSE

[8] = system: Rattus norvegicus; experiment: Diuretic activity in Wistar rat assessed as urine volume at 0.3 mg/kg, iv administered after 7 days of acclimatization; format: functional, organism-based; parameters: dose 0.3 mg/kg
Summary of the method: (§3)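 Wistar rats received compound intravenously in 1 ml/kg vehicle (40% PEG400, 60% Tris buffer), 6–8 animals per dose group, at doses between 0.1 and 3.0 mg/kg. Urine was collected at the cage bottom into collecting tubes, usually over 4 h. Volume was measured, and sodium and potassium were read by flame photometer.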

[9] = system: Rattus norvegicus; experiment: Natriuretic activity in Wistar rat assessed as increase in natriuresis at 0.1 mg/kg, iv administered after 7 days of acclimatization; format: functional, organism-based; parameters: dose 0.1 mg/kg; summary of the method: as §3
[10] = system: Mus musculus; experiment: Anticonvulsant activity in mouse assessed as inhibition of maximal electroshock-induced convulsion at 30 mg/kg, iv by MES test; format: functional, organism-based; parameters: dose 30 mg/kg
[11] = system: Mus musculus; experiment: Anticonvulsant activity in mouse assessed as inhibition of pentylenetetrazole-induced convulsion at 30 mg/kg, iv; format: functional, organism-based; parameters: dose 30 mg/kg
[12] = Selectivity ratio of IC50 for adenosine A2B receptor to IC50 for adenosine A1 receptor

Sequence of Adenosine receptor A2a (P29274 whole entry): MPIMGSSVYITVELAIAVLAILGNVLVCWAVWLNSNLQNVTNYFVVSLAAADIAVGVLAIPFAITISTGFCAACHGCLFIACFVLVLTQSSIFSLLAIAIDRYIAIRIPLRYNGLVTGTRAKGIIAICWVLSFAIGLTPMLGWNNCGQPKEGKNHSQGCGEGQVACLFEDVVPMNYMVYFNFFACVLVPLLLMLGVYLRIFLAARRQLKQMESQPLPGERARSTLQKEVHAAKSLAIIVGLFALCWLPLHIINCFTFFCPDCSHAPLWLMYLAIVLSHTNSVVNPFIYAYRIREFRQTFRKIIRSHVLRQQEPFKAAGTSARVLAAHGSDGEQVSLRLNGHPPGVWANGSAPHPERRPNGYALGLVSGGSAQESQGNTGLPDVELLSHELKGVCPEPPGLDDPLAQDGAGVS

Structure (SMILES) | IC50 [1] [nM] | IC50 [5] [nM] | IC50 [6] [nM] | also measured
COc1ccc(Nc2c(-c3ccc4nccnc4c3)c(C)nn2C2CCCCC2)c(C(=O)O)c1 | 435 | > 50000 | > 50000 | –
Cc1ccccc1-n1ncc(-c2ccc3nccnc3c2)c1Nc1ccccc1C(=O)O | 277 | > 50000 | > 50000 | –
COc1ccc(-c2c(C)nn(-c3ccccc3C)c2Nc2ccc(OC)cc2C(=O)O)cc1 | 306 | – | – | –
Cc1ccc(Nc2c(-c3ccc4nccnc4c3)c(C)nn2-c2ccccc2C)c(C(=O)O)c1 | 5.1 | > 50000 | > 50000 | –
COc1ccc(Nc2c(-c3ccc4nccnc4c3)c(C)nn2-c2ccccc2C)c(C(=O)O)c1 | 3.2 | > 50000 | > 50000 | IC50 [7]: 13000 nM; clearance [2]: 43.7 mL/min/kg; half-life [3]: 0.4 h; bioavailability [4]: 20%
COc1ccc(Nc2c(-c3ccc4nccnc4c3)c(C)nn2-c2ccccc2)c(C(=O)O)c1 | 2.8 | 5500 | 1100 | –
Cc1ccccc1-n1nc(C)c(-c2cc(F)c3nccnc3c2)c1Nc1ccccc1C(=O)O | – | > 50000 | > 50000 | IC50 [7]: > 10000 nM; clearance [2]: 9.5 mL/min/kg; half-life [3]: 1.8 h; bioavailability [4]: 97%; Activity [8]: Active; Activity [9]: Active; Activity [10]: inactive; Activity [11]: inactive; Ratio IC50 [12]: > 83000
COc1ccc(Nc2c(-c3ccc4nccnc4c3)c(C)nn2-c2ccccc2Cl)c(C(=O)O)c1 | 7.3 | > 50000 | > 50000 | –
Cc1ccccc1-n1nc(C(F)(F)F)c(-c2ccc3nccnc3c2)c1Nc1ccccc1C(=O)O | 9 | > 50000 | 19000 | –
COc1ccc(Nc2c(-c3ccc(F)c(F)c3)c(C)nn2-c2ccccc2C)c(C(=O)O)c1 | 294 | – | – | –
Cc1ccccc1-n1nc(C)c(-c2ccc3nccnc3c2)c1Nc1ccc(Cl)cc1C(=O)O | 16 | > 50000 | > 50000 | –
COc1ccc(Nc2c(-c3ccc4c(c3)OCO4)c(C)nn2-c2ccccc2C)c(C(=O)O)c1 | 231 | – | – | –
CCc1ccccc1-n1nc(C)c(-c2ccc3nccnc3c2)c1Nc1ccc(OC)cc1C(=O)O | 6.4 | > 50000 | > 50000 | –

Further lines, with some results ahead:

IC50 [1] [nM] | IC50 [5] [nM] | IC50 [6] [nM] | Structure (SMILES) | also measured
40 | – | – | COc1ccc(Nc2c(-c3ccc(C(C)=O)cc3)c(C)nn2-c2ccccc2C)c(C(=O)O)c1 | clearance [2]: 66.7 mL/min/kg; half-life [3]: 1.5 h; bioavailability [4]: 20%
1.39 | – | – | COc1ccc(Nc2c(-c3ccc(F)cc3)c(C)nn2-c2ccccc2C)c(C(=O)O)c1 | –
233 | – | – | COc1ccc(Nc2c(-c3ccc(OC)c(OC)c3)c(C)nn2-c2ccccc2C)c(C(=O)O)c1 | –
8 | > 50000 | > 50000 | Cc1ccccc1-n1nc(C)c(-c2ccc3nccnc3c2)c1Nc1ccccc1C(=O)O | –
3.16 | – | – | COc1ccc(Nc2c(-c3ccc(C)cc3)c(C)nn2-c2ccccc2C)c(C(=O)O)c1 | –
27 | – | – | COc1ccc(Nc2c(-c3ccc4c(c3)OCCO4)c(C)nn2-c2ccccc2C)c(C(=O)O)c1 | –
568 | – | – | COc1ccc(Nc2c(-c3ccc(C)c(C)c3)c(C)nn2-c2ccccc2C)c(C(=O)O)c1 | –
13 | > 50000 | > 50000 | CCc1nn(-c2ccccc2C)c(Nc2ccccc2C(=O)O)c1-c1ccc2nccnc2c1 | –
